Reference: ChEMBL document CHEMBL1135769, “Design, synthesis, and biological evaluation of aryloxyethyl thiocyanate derivatives against Trypanosoma cruzi” (J Med Chem, 2002)

Tests used:
Trypanosoma cruzi [1] = experiment: Antiproliferative activity against epimastigote form of Trypanosoma cruzi; format: functional, organism-based
Method in brief: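 Y-strain epimastigotes grown at 28 °C in brain-heart infusion (37 g/L) with hemin chlorohydrate (20 mg/L) and 10% newborn calf serum. Inoculum was (2-3) × 10^6 cells/mL. Compounds were tested at 1, 10, 50 and 100 µg/mL, each in quadruplicate, with at most 1% ethanol. Growth was read as A600. Percent inhibition came from the absorbance change from start to end versus controls, and IC50 was estimated by linear and polynomial regression.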

Trypanosoma cruzi [2] = experiment: Inhibition of growth of uM; format: functional
Method in brief: (§1)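 Epimastigotes (Y strain) were cultured at 28 °C in brain-heart infusion medium with hemin and 10% newborn calf serum, starting at (2-3) × 10^6 cells/mL, with at most 1% ethanol vehicle. Culture density was followed by absorbance at 600 nm. Percent growth inhibition = 100 − (ΔA drug-treated × 100 / ΔA control), where ΔA is the change from start to end of the experiment.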

Trypanosoma cruzi [3] = experiment: Antiparasitic activity against amastigote form of Trypanosoma cruzi
Trypanosoma cruzi [4] = experiment: (§2) Percent Inhibition of growth of uM; format: functional; method in brief: as §1
Trypanosoma cruzi [5] = experiment: Percent Inhibition of multiplication of Trypanosoma cruzi; format: functional
Method in brief: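 Intracellular assay in L6E9 myoblasts irradiated with 2000 rad, seeded at 1.2 × 10^7 cells/flask in DMEM with 20% FCS and held 24 h at 35 °C. Cells infected 2 h with 5 × 10^7 Y-strain trypomastigotes/flask, then washed. Drugs added at several concentrations with 1.0 µCi [5,6-3H]uracil for 72 h. Percent inhibition of uracil uptake from mean cpm versus infected untreated cells. Host-cell toxicity checked by phase-contrast microscopy.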

Trypanosoma cruzi [6] = experiment: Inhibition against Trypanosoma cruzi at a concentration of 70 uM; format: functional; method in brief: as §1
Trypanosoma cruzi [7] = experiment: as §2; format: functional; remark: listed apart in the source
Method in brief: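 Y-strain T. cruzi epimastigotes grown at 28 °C in brain-heart infusion (37 g/L) with hemin (20 mg/L) and 10% newborn calf serum. Start inoculum (2-3) × 10^6 cells/mL. Four concentrations (1, 10, 50, 100 µg/mL), each in quadruplicate, with at most 1% ethanol. Growth read as A600 at start and end; percent inhibition taken against untreated cultures. IC50 estimated by linear and polynomial regression.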

Trypanosoma cruzi [8] = experiment: Inhibitory activity towards Trypanosoma cruzi

SMILES	IC50 (Trypanosoma cruzi [1])	further results
Cc1ccccc1OCCOC1CCCCO1 (stereo not drawn)	> 70 µM	
Cc1ccc(OCCSC#N)cc1	12.1 µM	
Clc1ccccc1OCCOC1CCCCO1 (stereo not drawn)	> 70 µM	Inhibition (Trypanosoma cruzi [2]): 22%
S=C(NCCOc1ccc(Oc2ccccc2)cc1)SCc1ccccc1	32.2 µM	IC50 (Trypanosoma cruzi [3]): > 70 µM
Cc1cccc(C)c1OCCOC1CCCCO1 (stereo not drawn)	> 70 µM	
c1ccc(Oc2ccc(OCC3CN3)cc2)cc1 (stereo not drawn)	41.5 µM	
CSCCOc1ccc(Oc2ccccc2)cc1	> 100 µM	Inhibition (Trypanosoma cruzi [2]): 18%
CS/C(S)=N/CCOc1ccc(Oc2ccccc2)cc1	45.6 µM	IC50 (Trypanosoma cruzi [3]): 27.4 µM
c1ccc(CSCCOc2ccc(Oc3ccccc3)cc2)cc1	> 60 µM	Inhibition (Trypanosoma cruzi [2]): 41%
N#CSCCOc1ccccc1I	18.5 µM	IC50 (Trypanosoma cruzi [3]): > 70 µM
Cc1cc(C)cc(OCCSC#N)c1	19.3 µM	
N#CSCCOc1ccc([S+]([O-])c2ccccc2)cc1 (stereo not drawn)	7.7 µM	IC50 (Trypanosoma cruzi [3]): 58.8 µM
C=CCSC(=S)NCCOc1ccc(Oc2ccccc2)cc1	33.3 µM	IC50 (Trypanosoma cruzi [3]): > 70 µM
O=C=NCCOc1ccc(Oc2ccccc2)cc1	> 70 µM	Inhibition (Trypanosoma cruzi [4]): 28%
[N-]=[N+]=NCC(O)COc1ccc(Oc2ccccc2)cc1 (stereo not drawn)	> 70 µM	
Ic1ccccc1OCCOC1CCCCO1 (stereo not drawn)	> 60 µM	Inhibition (Trypanosoma cruzi [2]): 20%
Cc1ccc(S(=O)(=O)c2cc(Oc3ccccc3)ccc2OCCSC#N)cc1	4.7 µM	
N#CSCCOc1ccc2c(c1)[nH]c1ccccc12	10.3 µM	
C=CCc1cc(Oc2ccccc2)ccc1OCCOC1CCCCO1 (stereo not drawn)	> 60 µM	
N#CSCCOc1ccc(Nc2ccccc2)cc1	3.3 µM	IC50 (Trypanosoma cruzi [3]): 41.1 µM; Inhibition (Trypanosoma cruzi [5]): 10%
c1ccc(Cn2c3ccccc3c3ccc(OCCOC4CCCCO4)cc32)cc1 (stereo not drawn)	> 70 µM	
C/C=C/c1cc(Oc2ccccc2)ccc1OCCOC1CCCCO1 (stereo not drawn)	> 60 µM	
O=C(NCCOc1ccc(Oc2ccccc2)cc1)C1CC1	> 70 µM	inhibition at 70 µM (Trypanosoma cruzi [6]): 31%
Cc1ccc(C)c(OCCOC2CCCCO2)c1 (stereo not drawn)	> 70 µM	Inhibition (Trypanosoma cruzi [2]): 15%

SMILES	IC50 (Trypanosoma cruzi [1])	further results
Cc1cc(C)cc(OCCOC2CCCCO2)c1 (stereo not drawn)	> 70 µM	
Cc1cccc(OCCOC2CCCCO2)c1C (stereo not drawn)	> 70 µM	
[O-][S+](c1ccccc1)c1ccc(OCCOC2CCCCO2)cc1 (stereo not drawn)	> 70 µM	
C=CCc1cc(Oc2ccccc2)ccc1OCCSC#N	> 60 µM	IC50 (Trypanosoma cruzi [3]): > 70 µM
N#CSCCOc1ccccc1Br	20.2 µM	
CC(C)(C)/N=C(\S)NCCOc1ccc(Oc2ccccc2)cc1	40.3 µM	
Cc1cccc(C)c1OCCSC#N	13.3 µM	IC50 (Trypanosoma cruzi [3]): > 70 µM
Cc1cccc(OCCSC#N)c1C	14.8 µM	
Cc1ccc(C)c(OCCSC#N)c1	14.5 µM	
N#CSCCOc1ccccc1	16.8 µM	
Cc1ccc(OCCSC#N)c(C)c1	18.8 µM	IC50 (Trypanosoma cruzi [3]): 5 µM
Cc1ccc(OCCOC2CCCCO2)cc1 (stereo not drawn)	> 70 µM	Inhibition (Trypanosoma cruzi [2]): 11%
S=C=NCCOc1ccc(Oc2ccccc2)cc1	15.9 µM	IC50 (Trypanosoma cruzi [3]): 46.7 µM
Cc1ccccc1OCCSC#N	16.4 µM	
N#CSCCOc1ccccc1Cl	11.4 µM	
c1ccc(Oc2ccc(OCCSc3ccccc3)cc2)cc1	62.1 µM	
c1ccc(Nc2ccc(OCCOC3CCCCO3)cc2)cc1 (stereo not drawn)	31.4 µM	
Cc1ccc(OCCOC2CCCCO2)c(C)c1 (stereo not drawn)	> 70 µM	
Cc1ccc(S(=O)(=O)c2cc(Oc3ccccc3)ccc2OCCOC2CCCCO2)cc1 (stereo not drawn)	> 70 µM	
C/C=C/c1cc(Oc2ccccc2)ccc1OCCSC#N	6.8 µM	IC50 (Trypanosoma cruzi [3]): 14 µM
CC(=O)N1CCN(c2ccc(OCC3COC(Cn4ccnc4)(c4ccc(Cl)cc4Cl)O3)cc2)CC1 (stereo not drawn) [KETOCONAZOLE]		Inhibition (Trypanosoma cruzi [7]): 18%
C[S@+]([O-])CCCCN=C=S [L-SULFORAPHANE]	102 µM	
C[S+]([O-])CCCCN=C=S (stereo not drawn) [SULFORAPHANE]	> 120 µM	IC50 (Trypanosoma cruzi [8]): 15 µM
